Test results from ChEMBL document CHEMBL3259817, “N-carbamidoyl-4-((3-ethyl-2,4,4-trimethylcyclohexyl)methyl)benzamide enhances staurosporine cytotoxic effects likely inhibiting the protective action of Magmas toward cell apoptosis” (J Med Chem, 2014).
Calls of active or inactive are those of the source. No cut-off for these calls is given here.

Key:
[1] = system: TT; assay: Induction of apoptosis in human TT cells assessed as caspase 3/7 activation at 1 to 10 uM after 72 hrs by luminescence assay; type: functional, cell-based
In short: (§1)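 TT cells (2 × 10^4/well) exposed 72 h to compound, treatment renewed every 24 h; vehicle 0.1% DMSO. Caspase-Glo 3/7 reagent added at room temperature, plates shaken 30 s, incubated 1 h, luminescence (RLU) read. Mean ± SE percent RLU vs vehicle control; three independent experiments in six replicates.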

[2] = system: TT; assay: Effect on total TIM16 protein level in human TT cells at 10 uM after 24 hrs by Western blotting analysis; type: functional, cell-based
In short: (§2)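 TT cells treated 24 h with 10 μM compound alone or with 50 nM staurosporine, then lysed in RIPA buffer on ice 30 min and centrifuged; protein by BCA. Lysates run on 10% SDS-PAGE, blotted to nitrocellulose, probed with rabbit anti-Tim 16 (1:1000), HRP anti-rabbit IgG (1:5000), ECL detection; stripped and reprobed for β-actin loading control.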

[3] = system: TT; assay: Effect on total TIM16 protein level in human TT cells at 10 uM after 24 hrs by Western blotting analysis in presence of staurosporine; type: functional, cell-based; in short: as §2
[4] = system: TT; assay: Cytotoxicity against human TT cells assessed as reduction in cell viability at 1 to 10 uM after 72 hrs by ATPlite assay; type: functional, cell-based
In short: (§3)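 TT or MCF12A cells seeded at 2 × 10^4/well, exposed to compound for 72 h with treatment renewed every 24 h; vehicle control 0.1% DMSO. Viable cell number read by ATPlite luminescence (RLU). Results are mean ± SE percent RLU vs vehicle-treated control from three independent experiments in six replicates.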

[5] = system: TT; assay: Potentiation of staurosporine-induced apoptosis in human TT cells assessed as caspase 3/7 activation at 5 to 10 uM after 72 hrs by ATPlite assay relative to control; type: functional, cell-based; details: in the assay text read “Caspase-Glo 3/7 assay” for “ATPlite assay”
In short: (§4)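 TT cells (2 × 10^4/well) given 5 or 10 μM compound alone or with 50 nM staurosporine, renewed every 24 h, for 72 h. Caspase 3/7 activity by Caspase-Glo 3/7: reagent added at room temperature, 30 s shake, 1 h incubation, luminescence read. Mean ± SE percent RLU vs vehicle control, three experiments in six replicates.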

[6] = system: TT; assay: Potentiation of staurosporine-induced apoptosis in human TT cells assessed as caspase 3/7 activation at 5 uM after 72 hrs by ATPlite assay relative to control; type: functional; details: in the assay text read “Caspase-Glo 3/7 assay” for “ATPlite assay”; in short: as §4
[7] = system: TT; assay: Potentiation of staurosporine-induced apoptosis in human TT cells assessed as caspase 3/7 activation at 10 uM after 72 hrs by ATPlite assay relative to control; type: functional; details: in the assay text read “Caspase-Glo 3/7 assay” for “ATPlite assay”; in short: as §4
[8] = system: TT; assay: Potentiation of staurosporine-induced cytotoxicity against human TT cells assessed as reduction in cell viability at 5 uM after 72 hrs by ATPlite assay relative to control; type: functional
In short: (§5)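 Cells seeded at 2 × 10^4/well, given 5 or 10 μM compound alone or combined with 50 nM staurosporine, treatments renewed every 24 h for 72 h; vehicle 0.1% DMSO. ATPlite luminescence (RLU) read-out, expressed as mean ± SE percent of vehicle-treated control; three independent experiments, six replicates each.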

[9] = system: TT; assay: Potentiation of staurosporine-induced cytotoxicity against human TT cells assessed as reduction in cell viability at 10 uM after 72 hrs by ATPlite assay relative to control; type: functional; in short: as §5
[10] = Cytotoxicity against human MCF12A cells assessed as reduction in cell viability at 5 to 10 uM after 72 hrs by ATPlite assay; type: cell-based; details: mcf-12a; in short: as §3
[11] = Potentiation of staurosporine-induced cytotoxicity against human MCF12A cells assessed as reduction in cell viability at 5 to 10 uM after 72 hrs by ATPlite assay; type: cell-based; details: mcf-12a; in short: as §5
[12] = system: TT; assay: Induction of apoptosis in human TT cells assessed as decrease in mitochondrial membrane potential at 10 uM by JC-1 staining-based fluorescence microscopic analysis; type: functional, cell-based
In short: (§6)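 TT cells treated with 5 or 10 μM compound, 50 nM staurosporine, or the combination. Mitochondrial membrane potential assessed with JC-1 dye, 30 min at 37 °C, by fluorescence microscopy; red aggregate fluorescence indicates retained potential, green monomer fluorescence a fall in potential.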

[13] = system: TT; assay: Potentiation of staurosporine-induced apoptosis in human TT cells assessed as decrease in mitochondrial membrane potential at 10 uM by JC-1 staining-based fluorescence microscopic analysis; type: functional, cell-based; in short: as §6
[14] = system: TT; assay: Induction of apoptosis in human TT cells assessed as caspase 3/7 activation at 10 uM after 72 hrs by luminescence assay relative to control; type: functional; in short: as §1
[15] = system: TT; assay: Cytotoxicity against human TT cells assessed as reduction in cell viability at 10 uM after 72 hrs by ATPlite assay relative to control; type: functional; in short: as §3
[16] = system: TT; assay: Cytotoxicity against human TT cells assessed as reduction in cell viability at 5 uM after 72 hrs by ATPlite assay; type: functional, cell-based; in short: as §3
[17] = system: TT; assay: Potentiation of staurosporine-induced cytotoxicity against human TT cells assessed as reduction in cell viability at 5 to 10 uM after 72 hrs by ATPlite assay; type: functional, cell-based; in short: as §5
[18] = system: TT; assay: Induction of apoptosis in human TT cells assessed as caspase 3/7 activation at 5 uM after 72 hrs by luminescence assay; type: functional, cell-based; in short: as §1

CCC1=C(C)/C(=C/c2ccc(C(=O)O)cc2)CCC1(C)C
Activity [1]: inactive
Activity [2]: inactive
Activity [3]: inactive
Activity [4]: inactive
Activity [5]: inactive

CCC1=C(C)/C(=C/c2ccc(C(=O)NC(N)=O)cc2)CCC1(C)C
Activity [1]: inactive
Activity [2]: inactive
Activity [3]: inactive
Activity [4]: inactive
Activity [5]: inactive

CCC1C(C)C(Cc2ccc(C(=O)NC(=N)N)cc2)CCC1(C)C (stereo not drawn)
Activity [1]: inactive
Activity [2]: inactive
Activity [3]: inactive
Activity [4]: inactive
Activity [6]: 140%
Activity [7]: 330%
Activity [8]: 12%
Activity [9]: 20%
Activity [10]: Non-toxic
Activity [11]: Non-toxic
Activity [12]: Active
Activity [13]: Active

CCC1=C(C)/C(=C/c2ccc(C(N)=O)cc2)CCC1(C)C
Activity [1]: inactive
Activity [2]: inactive
Activity [3]: inactive
Activity [4]: inactive
Activity [5]: inactive

CCC1=C(C)/C(=C/c2ccc(C(=O)NC(=N)N)cc2)CCC1(C)C
Activity [14]: 300%
Activity [15]: 70%
Activity [2]: inactive
Activity [3]: inactive
Activity [16]: inactive
Activity [17]: Active
Activity [18]: inactive
Activity [6]: 40%
Activity [7]: 400%
Activity [12]: inactive
Activity [13]: Active
